Assay results as given in ChEMBL document CHEMBL3808288, “Identification and in Vivo Evaluation of Liver X Receptor β-Selective Agonists for the Potential Treatment of Alzheimer's Disease” (J Med Chem, 2016).
In brackets after ≈: the same amount, converted by molar mass. Activity calls are given as the source filed them. No cut-off for these calls is given here.

Key:
Rhesus monkey [1] = experiment: Increase in amyloid beta40 in CSF of rhesus monkey at 10 mg/kg, po administered for 2 weeks; type: functional, Macaca mulatta
Mus musculus [2] = experiment: Toxicity in Tg2576 mouse assessed as increase in liver triglyceride level at 10 mg/kg, sc dosed for 3 weeks; type: organism-based; conditions: in vivo, 504 h
Summary of the method: (§1)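 12-month-old Tg2576 mice were dosed subcutaneously for three weeks. Brain was assayed for ABCA1 protein, soluble apoE and DEA-soluble Aβ, and plasma and liver were assayed for triglycerides. Groups were compared with vehicle by ANOVA.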

Rhesus monkey [3] = experiment: Increase in amyloid beta42 in CSF of rhesus monkey at 5 mg/kg, po administered for 2 weeks; type: functional, organism-based; conditions: Macaca mulatta
Rhesus monkey [4] = experiment: Increase in amyloid beta40 in CSF of rhesus monkey at 5 mg/kg, po administered for 2 weeks; type: functional, organism-based; conditions: Macaca mulatta
Mus musculus [5] = experiment: Toxicity in Tg2576 transgenic mouse assessed as increase in plasma triglyceride level at 10 mg/kg, sc dosed for 3 weeks; type: organism-based; conditions: in vivo, 504 h; summary of the method: as §1
Rhesus monkey [6] = experiment: Increase in amyloid beta42 in CSF of rhesus monkey at 10 mg/kg, po administered for 2 weeks; type: functional, Macaca mulatta
[7] = target: T1, Oxysterols receptor LXR-alpha (Homo sapiens) (UniProt Q13133); experiment: Agonist activity at GST-tagged LXRalpha-LBD (unknown origin) by LanthaScreen TR-FRET liver X receptor coactivator assay T1317
T1 sequence (whole entry): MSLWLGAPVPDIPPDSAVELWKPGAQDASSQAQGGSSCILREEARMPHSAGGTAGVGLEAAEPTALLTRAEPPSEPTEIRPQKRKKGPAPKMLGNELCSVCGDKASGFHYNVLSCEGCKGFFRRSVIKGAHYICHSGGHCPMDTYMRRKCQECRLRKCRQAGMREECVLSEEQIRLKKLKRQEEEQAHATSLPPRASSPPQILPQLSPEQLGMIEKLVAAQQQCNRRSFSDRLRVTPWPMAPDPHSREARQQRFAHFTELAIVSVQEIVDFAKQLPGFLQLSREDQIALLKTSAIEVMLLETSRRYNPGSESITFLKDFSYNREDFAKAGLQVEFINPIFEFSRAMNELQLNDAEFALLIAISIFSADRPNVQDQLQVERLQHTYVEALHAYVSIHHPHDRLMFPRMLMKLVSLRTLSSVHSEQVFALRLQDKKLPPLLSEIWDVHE
Summary of the method: (§2)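 Cofactor recruitment assay using the ligand binding domains of LXRβ or LXRα. The read-out was EC50 and Emax, with Emax relative to a full agonist control.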

[8] = target: T2, Oxysterols receptor LXR-beta (Homo sapiens) (UniProt P55055); experiment: Agonist activity at GST-tagged LXRbeta-LBD (unknown origin) by LanthaScreen TR-FRET liver X receptor coactivator assay relative to T1317; summary of the method: as §2
T2 sequence (whole entry): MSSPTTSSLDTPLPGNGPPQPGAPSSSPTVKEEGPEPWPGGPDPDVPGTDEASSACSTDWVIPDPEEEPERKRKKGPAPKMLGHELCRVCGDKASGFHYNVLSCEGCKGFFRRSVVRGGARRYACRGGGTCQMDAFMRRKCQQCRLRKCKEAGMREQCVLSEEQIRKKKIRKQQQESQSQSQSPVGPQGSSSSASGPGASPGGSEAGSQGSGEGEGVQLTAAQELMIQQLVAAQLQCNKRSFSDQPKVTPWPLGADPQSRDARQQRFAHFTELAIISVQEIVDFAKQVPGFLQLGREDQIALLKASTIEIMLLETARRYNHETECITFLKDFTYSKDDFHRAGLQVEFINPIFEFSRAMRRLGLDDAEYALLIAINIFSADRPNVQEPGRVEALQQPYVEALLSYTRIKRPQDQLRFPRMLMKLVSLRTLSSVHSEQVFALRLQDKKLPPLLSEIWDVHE

[9] = target: T3, Oxysterols receptor LXR-beta (Homo sapiens, UniProt P55055); experiment: (§3) Agonist activity at LXRbeta (unknown origin) expressed in human H4 cells co-expressing ABCA1 promoter measured after 48 hrs by cell-based transactivation assay
T3 sequence (P55055 whole entry): T2 sequence (whole entry)

[10] = target: T2, Oxysterols receptor LXR-beta (Homo sapiens); experiment: as §3
[11] = target: T4, Oxysterols receptor LXR-alpha (Homo sapiens, UniProt Q13133); experiment: (§4) Agonist activity at LXRalpha (unknown origin) expressed in human HepG2 cells co-expressing ABCA1 promoter measured after 48 hrs by cell-based transactivation assay
T4 sequence (Q13133 whole entry): T1 sequence (whole entry)

[12] = target: T1, Oxysterols receptor LXR-alpha (Homo sapiens); experiment: as §4
[13] = Solubility of the compound at pH 2; type: physicochemical; conditions: buffer
[14] = target: T3, Oxysterols receptor LXR-beta; experiment: Agonist activity at GST-tagged LXRbeta-LBD (unknown origin) by LanthaScreen TR-FRET liver X receptor coactivator assay; summary of the method: as §2
[15] = target: T4, Oxysterols receptor LXR-alpha; experiment: Agonist activity at GST-tagged LXRalpha-LBD (unknown origin) by LanthaScreen TR-FRET liver X receptor coactivator assay; summary of the method: as §2

Row | Emax [7] | Emax [8] | EC50 [9] | Emax [10] | EC50 [11] | Emax [12] | solubility [13] | EC50 [14] | EC50 [15] | Compound | Activity (Rhesus monkey [1]) | Activity (Mus musculus [2]) | Activity (Rhesus monkey [3]) | Activity (Rhesus monkey [4]) | Activity (Mus musculus [5]) | Activity (Rhesus monkey [6])
1 |  |  |  |  |  |  |  |  |  | O=S(=O)(c1ccccc1)N(CC(F)(F)F)c1ccc(C(O)(C(F)(F)F)C(F)(F)F)cc1 [T091317] | 25% | Toxic | inactive | inactive | Toxic | 25%
2 | 62% | 67% | 7 nM | 64% | 45 nM | 66% | 3 µM (≈ 1.72 µg/mL) | 8 nM | 41 nM | CN(C)C(=O)c1ccc(-c2cnc(N3CCN(C(=O)[C@](O)(c4ccccc4)C(F)(F)F)CC3)c(C#N)c2)cc1Cl |  |  |  |  |  | 
